# From ChEMBL document CHEMBL1121524, “Studies of hypolipidemic agents. 1. Synthesis and hypolipidemic activities of alkoxycinnamic acid derivatives” (1980)
# Legend:
# Rattus norvegicus [1] = organism: Rattus norvegicus; assay: Tested for the hypolipidemic activity, expressed as percent decrease in serum cholesterol in rat, at dosage of 50 mg for 7 days; assay type: functional
# Summary of the method: (§1)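 Male Sprague-Dawley rats, 4 weeks old, kept on CE-2 chow for at least 1 week, then grouped (generally five per group). Compound was mixed into CE-2 powder and fed ad libitum for the stated period; controls received plain CE-2 powder. Diet level is given as mg/100 g (mg%), about equal to mg/kg/day. Total serum cholesterol was measured by the Zak et al. method and reported as percent depression versus control group mean. Significance was p < 0.05.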
# Rattus norvegicus [2] = assay: In vivo hypolipidemic activity, expressed as percent decrease in Triglyceride in rat, at dosage of 100 mg for 7 days.; assay type: functional
# Summary of the method: as §1, with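 “triglyceride” for “cholesterol”, “Ryan and Rasho” for “Zak et al.”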
# Rattus norvegicus [3] = organism: Rattus norvegicus; assay: Hypolipidemic activity expressed as percentage decrease in triglyceride in rat, at dosage of 50 mg for 7 days; assay type: functional
# Summary of the method: as §1, with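 “triglyceride” for “cholesterol”, “Ryan and Rasho” for “Zak et al.”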
# Rattus norvegicus [4] = assay: In vivo hypolipidemic activity, expressed as percent decrease in serum cholesterol in rat, at dosage of 20 mg for 7 days.; assay type: functional; summary of the method: as §1
# Rattus norvegicus [5] = assay: In vivo hypolipidemic activity, expressed as percent decrease in serum triglyceride in rat, at dosage of 20 mg for 7 days.
# Rattus norvegicus [6] = organism: Rattus norvegicus; assay: Hypolipidemic activity, expressed as percent decrease in serum cholesterol in rat, at dosage of 100 mg for 7 days by Zak et al method; assay type: functional; summary of the method: as §1
# Rattus norvegicus [7] = organism: Rattus norvegicus; assay: Tested for the hypolipidemic activity, expressed as percent decrease in serum cholesterol in rat, at dosage of 100 mg for 3 days by Zak et al method; assay type: functional; summary of the method: as §1
# Rattus norvegicus [8] = organism: Rattus norvegicus; assay: Tested for the hypolipidemic activity, expressed as percent decrease in Triglyceride in rat, at dosage of 100 mg for 3 days by Ryan and Rasho method; assay type: functional
# Summary of the method: as §1, with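 “triglyceride” for “cholesterol”, “Ryan and Rasho” for “Zak et al.”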
# Rattus norvegicus [9] = organism: Rattus norvegicus; assay: Tested for the hypolipidemic activity, expressed as percent decrease in Triglyceride in rat, at dosage of 100 mg for 6 days by Ryan and Rasho method; assay type: functional
# Summary of the method: as §1, with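 “triglyceride” for “cholesterol”, “Ryan and Rasho” for “Zak et al.”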
# Rattus norvegicus [10] = organism: Rattus norvegicus; assay: Tested for the hypolipidemic activity, expressed as percent decrease in serum cholesterol in rat, at dosage of 100 mg for 6 days by Zak et al method; assay type: functional; summary of the method: as §1
# Rattus norvegicus [11] = organism: Rattus norvegicus; assay: Tested for the hypolipidemic activity, expressed as percent decrease in serum cholesterol in rat, at dosage of 10 mg for 7 days by Zak et al method; assay type: functional; summary of the method: as §1
# Rattus norvegicus [12] = organism: Rattus norvegicus; assay: Tested for the hypolipidemic activity, expressed as percent decrease in Triglyceride in rat, at dosage of 10 mg for 7 days by Ryan and Rasho method; assay type: functional
# Summary of the method: as §1, with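 “triglyceride” for “cholesterol”, “Ryan and Rasho” for “Zak et al.”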
# Rattus norvegicus [13] = organism: Rattus norvegicus; assay: tested for the hypolipidemic activity, expressed as percent decrease in Triglyceride in rat, at dosage of 10 mg for 7 days by Ryan and Rasho method; assay type: functional
# Summary of the method: as §1, with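 “triglyceride” for “cholesterol”, “Ryan and Rasho” for “Zak et al.”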
# Rattus norvegicus [14] = organism: Rattus norvegicus; assay: tested for the hypolipidemic activity, expressed as percent decrease in serum cholesterol in rat, at dosage of 10 mg for 7 days by Zak et al method; assay type: functional; summary of the method: as §1
# Rattus norvegicus [15] = organism: Rattus norvegicus; assay: tested for the hypolipidemic activity, expressed as percent decrease in Triglyceride in rat, at dosage of 50 mg for 3 days by Ryan and Rasho method; assay type: functional
# Summary of the method: as §1, with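 “triglyceride” for “cholesterol”, “Ryan and Rasho” for “Zak et al.”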
# Rattus norvegicus [16] = organism: Rattus norvegicus; assay: tested for the hypolipidemic activity, expressed as percent decrease in serum cholesterol in rat, at dosage of 50 mg for 3 days by Zak et al method; assay type: functional; summary of the method: as §1
# Rattus norvegicus [17] = organism: Rattus norvegicus; assay: Tested for the hypolipidemic activity, expressed as percent decrease in Triglyceride in rat, at dosage of mg for 7 days by Ryan and Rasho method; assay type: functional
# Summary of the method: as §1, with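 “triglyceride” for “cholesterol”, “Ryan and Rasho” for “Zak et al.”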
SMILES,Decrease (Rattus norvegicus [1]),Decrease (Rattus norvegicus [2]),Decrease (Rattus norvegicus [3]),Decrease (Rattus norvegicus [4]),Decrease (Rattus norvegicus [5]),Decrease (Rattus norvegicus [6]),other results
CCCCCCCCCCCCCCOc1ccc(/C=C(\C)C(=O)O)cc1,17%,45%,26%,12%,38%,16%,–
CCCCCCCCCCCCCCCCOc1ccc(/C=C(\C)C(=O)OCCCCl)cc1,–,–,–,–,–,–,Decrease (Rattus norvegicus [7]): 17%; Decrease (Rattus norvegicus [8]): 25%
C/C(=C\c1ccc(Oc2ccccc2)cc1)C(=O)O,–,–,–,8%,15%,–,–
C/C(=C\c1ccccc1)C(=O)OCC(O)CO (stereo not drawn),–,–,–,–,–,–,Decrease (Rattus norvegicus [7]): 10%; Decrease (Rattus norvegicus [8]): 22%
CCCCCCCCCCCCCCCCOc1ccc(/C=C/C(=O)OCCCO)cc1,–,–,–,–,–,–,Decrease (Rattus norvegicus [7]): 16%; Decrease (Rattus norvegicus [8]): 16%
CCCCCCCCCCCCCCCCOc1ccc(/C=C(\C)C(=O)OCCO)cc1,–,–,–,–,–,–,Decrease (Rattus norvegicus [7]): 13%; Decrease (Rattus norvegicus [8]): 59%
CCCCCCCCOc1ccc(/C=C/C(=O)OCC(O)CO)cc1 (stereo not drawn),–,–,–,–,–,–,Decrease (Rattus norvegicus [9]): 15%; Decrease (Rattus norvegicus [10]): 7%
CCCCOc1ccc(/C=C/C(=O)OCC(O)CO)cc1 (stereo not drawn),–,–,–,–,–,–,Decrease (Rattus norvegicus [9]): 15%; Decrease (Rattus norvegicus [10]): 7%
CCCCCCCCCCCCCCCCOc1ccc(/C=C/C(=O)O)cc1,–,–,–,2%,–,–,Decrease (Rattus norvegicus [11]): 7%; Decrease (Rattus norvegicus [12]): 2%
CCCCOc1ccc(/C=C/C(=O)OCCCl)cc1,–,26%,–,–,–,0%,–
CCCCCCCCCCCCCCCCOc1ccc(/C=C(\C)C(=O)OCCCO)cc1,–,–,–,–,–,–,Decrease (Rattus norvegicus [7]): 6%; Decrease (Rattus norvegicus [8]): 43%
CCCCCCCCCCCCCCCCOc1ccc(/C=C/C(=O)OCCS(=O)(=O)[O-])cc1.[Na+],–,47%,–,–,–,17%,–
CCCCOc1ccc(/C=C/C(=O)OCCS(=O)(=O)[O-])cc1.[Na+],–,9%,–,–,–,-1%,–
CCCCCCCCCCCCCCOc1ccc(/C=C(\C)C(=O)OCCC(=O)OC)cc1,30%,–,37%,-1%,7%,–,–
C=C(C)C(=O)OCCOC(=O)/C(C)=C/c1ccc(OCCCCCCCCCCCCCCCC)cc1,–,62%,–,13%,12%,35%,Decrease (Rattus norvegicus [13]): 10%; Decrease (Rattus norvegicus [14]): 3%; Decrease (Rattus norvegicus [15]): 27%; Decrease (Rattus norvegicus [16]): 25%
C=C(C)C(=O)OCCCOC(=O)/C=C/c1ccc(OCCCCCCCCCCCCCCCC)cc1,–,0%,–,–,–,16%,–
C/C(=C\c1ccc(Oc2ccccc2)cc1)C(=O)OCCCl,14%,–,-6%,15%,22%,–,–
C=CCOc1ccc(/C=C/C(=O)OCC(O)CO)cc1 (stereo not drawn),–,–,–,–,–,–,Decrease (Rattus norvegicus [7]): 12%; Decrease (Rattus norvegicus [8]): -14%
COc1ccc(/C=C/C(=O)OCC(O)CO)cc1 (stereo not drawn),–,–,–,–,–,–,Decrease (Rattus norvegicus [9]): 31%; Decrease (Rattus norvegicus [10]): 4%
C=C(C)C(=O)OCCOC(=O)/C=C/c1ccc(OCc2ccccc2)cc1,–,33%,–,–,–,13%,–
C=C(C)C(=O)OCCOC(=O)/C=C/c1ccc(OCCCCCCCC)cc1,–,-11%,–,–,–,16%,–
O=C(/C=C/c1ccc(Oc2ccccc2)cc1)OCC(O)CO (stereo not drawn),11%,–,29%,15%,26%,–,–
CCCCCCCCCCCCCCOc1ccc(/C=C(\C)C(=O)OCC)cc1,7%,–,34%,6%,37%,–,–
CCCCCCCCCCCCCCCCOc1ccc(/C=C/C(=O)OCCCCl)cc1,5%,44%,48%,1%,38%,22%,–
CCCCOc1ccc(/C=C/C(=O)OCCBr)cc1,–,26%,–,–,–,9%,–

SMILES,Decrease (Rattus norvegicus [1]),Decrease (Rattus norvegicus [2]),Decrease (Rattus norvegicus [3]),Decrease (Rattus norvegicus [4]),Decrease (Rattus norvegicus [5]),Decrease (Rattus norvegicus [6]),other results
C/C(=C\c1ccc(Oc2ccccc2)cc1)C(=O)OCC(O)CO (stereo not drawn),14%,–,4%,7%,-1%,–,–
CCCCCCCCCCCCCCCCOc1ccc(/C=C/C(=O)OCCO)cc1,–,57%,–,18%,26%,24%,–
C=C(C)C(=O)OCCOC(=O)/C=C/c1ccc(OCCCCCCCCCCCCCCCC)cc1,13%,65%,42%,16%,38%,27%,Decrease (Rattus norvegicus [13]): 15%; Decrease (Rattus norvegicus [14]): 5%
C/C=C/C(=O)OCCOC(=O)/C=C/c1ccc(OCCCCCCCCCCCCCCCC)cc1,–,11%,–,–,–,3%,–
CCCCCCCCCCCCCCCCOc1ccc(/C=C/C(=O)OCCCOC(=O)/C=C/c2ccc(OCCCCCCCCCCCCCCCC)cc2)cc1,–,–,–,–,–,–,Decrease (Rattus norvegicus [7]): 8%; Decrease (Rattus norvegicus [8]): -2%
CCCCCCCCCCCCCCCCOc1ccc(/C=C(\C)C(=O)O)cc1,17%,–,25%,9%,1%,–,–
O=C(/C=C/c1ccccc1)OCC(O)CO (stereo not drawn),–,–,–,–,–,–,Decrease (Rattus norvegicus [9]): 16%; Decrease (Rattus norvegicus [10]): 6%
CCCCCCCCCCCCCCCCOc1ccc(/C=C/C(=O)OCC(O)CO)cc1 (stereo not drawn),19%,62%,17%,9%,8%,26%,Decrease (Rattus norvegicus [13]): 11%; Decrease (Rattus norvegicus [14]): -4%
O=C(/C=C/c1ccc(Oc2ccccc2)cc1)OCCCCl,–,–,–,17%,-2%,–,Decrease (Rattus norvegicus [9]): 54%; Decrease (Rattus norvegicus [11]): 4%; Decrease (Rattus norvegicus [12]): 13%; Decrease (Rattus norvegicus [10]): 32%
CCCCCCCCCCCCCCCCOc1ccc(/C=C(\C)C(=O)OCCCl)cc1,–,–,–,20%,5%,–,Decrease (Rattus norvegicus [15]): 26%; Decrease (Rattus norvegicus [16]): 20%; Decrease (Rattus norvegicus [7]): 24%; Decrease (Rattus norvegicus [8]): 48%
CCCCCCCCCCCCCCCCOc1ccc(/C=C(\C)C(=O)OCC(O)CO)cc1 (stereo not drawn),15%,–,28%,11%,5%,–,Decrease (Rattus norvegicus [7]): 32%; Decrease (Rattus norvegicus [8]): 68%
CCCCCCCCCCCCOc1ccc(/C=C(\C)C(=O)OCC(O)CO)cc1 (stereo not drawn),26%,–,53%,16%,33%,–,Decrease (Rattus norvegicus [13]): 10%; Decrease (Rattus norvegicus [14]): 9%
CCCCCCCCCCCCOc1ccc(/C=C(\C)C(=O)OCC(COC(=O)/C(C)=C/c2ccc(OCCCCCCCCCCCC)cc2)OC(=O)/C(C)=C/c2ccc(OCCCCCCCCCCCC)cc2)cc1 (stereo not drawn),2%,–,–,–,–,–,Decrease (Rattus norvegicus [17]): 28%
C=C(C)C(=O)OCCOC(=O)/C=C/c1ccc(Oc2ccccc2)cc1,–,–,–,–,–,–,Decrease (Rattus norvegicus [7]): 14%; Decrease (Rattus norvegicus [8]): -15%
CCCCOc1ccc(/C=C/C(=O)OCCO)cc1,–,26%,–,–,–,9%,–
CCCCCCCCCCCCCCCCOc1ccc(/C=C/C(=O)OCCOC(=O)/C=C/c2ccc(OCCCCCCCCCCCCCCCC)cc2)cc1,–,–,–,–,–,–,Decrease (Rattus norvegicus [7]): 9%; Decrease (Rattus norvegicus [8]): -4%
C=CCOc1ccc(/C=C/C(=O)OCCCl)cc1,–,26%,–,–,–,-9%,–
CCCCCCCCCCCCCCCCOc1ccc(/C=C(\C)C(=O)OCCS(=O)(=O)[O-])cc1.[Na+],–,–,–,–,–,–,Decrease (Rattus norvegicus [7]): 8%; Decrease (Rattus norvegicus [8]): 36%
O=C(/C=C/c1ccc(Oc2ccccc2)cc1)OCCCl,–,–,–,18%,21%,–,–
CCCCOc1ccc(/C=C/C(=O)OCCN2CCCCC2)cc1.Cl,–,2%,–,–,–,3%,–
CCCCOc1ccc(/C=C/C(=O)OCCN2CCOCC2)cc1.Cl,–,–,–,–,–,–,Decrease (Rattus norvegicus [7]): -9%; Decrease (Rattus norvegicus [8]): -32%
O=C(O)/C=C/c1ccc(Oc2ccccc2)cc1,15%,–,34%,14%,14%,–,–
CCCCCCCCCCCCCCOc1ccc(/C=C(\C)C(=O)OCC(O)CO)cc1 (stereo in doubt; 97),25%,52%,43%,14%,33%,45%,–
CCOC(=O)C(C)(C)Oc1ccc(Cl)cc1 [CLOFIBRATE],14%,41%,35%,–,–,22%,–
